Each structure is given as a SMILES string. Some results are limits rather than exact numbers.

We go through 49 compounds from ChEMBL document CHEMBL1137103, “4-Acylamino-and 4-ureidobenzamides as melanin-concentrating hormone (MCH) receptor 1 antagonists” (Bioorg Med Chem Lett, 2004).

Test [1] concerns the target T1, Melanin-concentrating hormone receptor 1 (Homo sapiens, UniProt Q99705). Description: Binding affinity against human Melanin-concentrating hormone receptor 1 stably transfected CHO cells was determined using [125I]MCH as radioligand. Format: cell-based. The procedure, abridged:
(§1)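 Whole-cell binding in CHO cells expressing the human receptor with [125I]-MCH tracer. Nonspecific binding defined with 1 µM MCH. IC50 values from displacement by various concentrations of test compound.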

The target in test [2] is T2, Melanin-concentrating hormone receptor 2 (Homo sapiens, UniProt Q969V1). Description: Binding affinity against human Melanin-concentrating hormone receptor 2 stably transfected CHO cells was determined using [125I]MCH as radioligand. Format: cell-based. In outline: as §1
Test [3] addresses T2, Melanin-concentrating hormone receptor 2. Description: Antagonistic activity against human Melanin-concentrating hormone receptor 2 stably transfected CHO cells was determined using IP3 assay. Format: functional, cell-based. The procedure, abridged:
(§2)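 CHO whole cells expressing the human receptor, labelled with 5 µCi [3H]-myo-inositol in inositol-free culture medium. Phosphatidylinositol turnover stimulated by submaximal MCH in the presence of increasing ligand concentrations. Generated [3H]-inositol phosphates purified on anion-exchange resin; IC50 derived.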

The target in test [4] is T1, Melanin-concentrating hormone receptor 1. Description: Antagonistic activity against human Melanin-concentrating hormone receptor 1 stably transfected CHO cells was determined using IP3 assay. Format: functional, cell-based. In outline:
as §2

The target is the same in test [5]. In words: Binding affinity against human Melanin-concentrating hormone receptor 1 stably transfected CHO cells was determined using scintillation proximity assay (SPA). The class given is cell-based. In outline: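 Scintillation proximity binding with CHO membranes incubated with PEI-treated WGA-coupled PVT SPA beads and tracer over various test-compound concentrations. Nonspecific binding defined with 1 µM MCH; IC50 derived.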
(In a scintillation proximity assay essentially only radioactivity close to the scintillant gives light.)

Test [6] can be described thus: Inhibitory activity against Histamine H2 receptor.
A short description of test [7]: Inhibitory activity against Dopamine transporter. Set-up: species or system Homo sapiens.
The target of test [8] is D(1A) dopamine receptor (Homo sapiens) (UniProt P21728). In words: Inhibitory activity against Dopamine receptor D1 at 10 uM.
For test [9], the target named is Mu-type opioid receptor (Homo sapiens) (UniProt P35372). Description: Inhibitory activity against Opioid receptor mu 1 at 10 uM.
Test [10] concerns the target T3, Adenosine receptor A3 (Homo sapiens) (UniProt P0DMS8).
T3 sequence (whole entry): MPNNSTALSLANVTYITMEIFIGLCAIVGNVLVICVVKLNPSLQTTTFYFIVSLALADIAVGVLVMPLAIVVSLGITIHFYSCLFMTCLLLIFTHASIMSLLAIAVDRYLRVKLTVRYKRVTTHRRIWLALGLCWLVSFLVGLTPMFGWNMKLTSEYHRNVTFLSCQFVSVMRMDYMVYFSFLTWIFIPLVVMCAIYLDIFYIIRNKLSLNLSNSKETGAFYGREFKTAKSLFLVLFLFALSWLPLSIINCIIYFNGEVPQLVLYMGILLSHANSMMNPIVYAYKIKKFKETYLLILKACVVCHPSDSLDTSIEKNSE
Description: Inhibitory activity against Adenosine A3 receptor at 10 uM.

In test [11] the target is T4, Muscarinic acetylcholine receptor M1 (Homo sapiens) (UniProt P11229).
T4 sequence (whole entry): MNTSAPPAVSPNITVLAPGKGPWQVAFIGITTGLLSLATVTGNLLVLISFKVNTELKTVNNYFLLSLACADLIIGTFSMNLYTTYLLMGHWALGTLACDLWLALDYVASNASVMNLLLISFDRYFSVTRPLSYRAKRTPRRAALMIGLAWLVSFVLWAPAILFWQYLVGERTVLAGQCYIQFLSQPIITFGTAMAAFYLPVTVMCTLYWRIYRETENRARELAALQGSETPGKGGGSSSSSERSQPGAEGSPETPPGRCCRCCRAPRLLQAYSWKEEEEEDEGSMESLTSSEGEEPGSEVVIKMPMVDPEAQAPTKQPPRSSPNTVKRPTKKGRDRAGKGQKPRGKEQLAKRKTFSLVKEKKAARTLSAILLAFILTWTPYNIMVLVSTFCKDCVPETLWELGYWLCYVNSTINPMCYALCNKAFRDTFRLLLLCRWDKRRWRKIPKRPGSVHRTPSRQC
In words: Inhibitory activity against Muscarinic acetylcholine receptor M1 at 10 uM.

Test [12] addresses Sodium-dependent noradrenaline transporter (Homo sapiens) (UniProt P23975). Description: Inhibitory activity against Norepinephrine transporter at 10 uM.
Test [13] can be described thus: Inhibitory activity against 5-hydroxytryptamine 2A receptor.
The nature of test [14]: Inhibitory activity against 5-hydroxytryptamine 2C receptor.

T2 sequence (Q969V1 whole entry): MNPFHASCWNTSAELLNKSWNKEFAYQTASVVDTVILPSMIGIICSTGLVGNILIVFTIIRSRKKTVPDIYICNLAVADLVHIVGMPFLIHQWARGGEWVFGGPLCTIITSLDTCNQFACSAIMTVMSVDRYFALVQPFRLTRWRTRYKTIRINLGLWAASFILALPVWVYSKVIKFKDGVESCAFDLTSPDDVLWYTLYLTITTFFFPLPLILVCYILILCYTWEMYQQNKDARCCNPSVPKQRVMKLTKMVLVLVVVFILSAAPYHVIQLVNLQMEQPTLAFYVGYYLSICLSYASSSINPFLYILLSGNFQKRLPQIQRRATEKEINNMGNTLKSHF
T1 sequence (Q99705 whole entry): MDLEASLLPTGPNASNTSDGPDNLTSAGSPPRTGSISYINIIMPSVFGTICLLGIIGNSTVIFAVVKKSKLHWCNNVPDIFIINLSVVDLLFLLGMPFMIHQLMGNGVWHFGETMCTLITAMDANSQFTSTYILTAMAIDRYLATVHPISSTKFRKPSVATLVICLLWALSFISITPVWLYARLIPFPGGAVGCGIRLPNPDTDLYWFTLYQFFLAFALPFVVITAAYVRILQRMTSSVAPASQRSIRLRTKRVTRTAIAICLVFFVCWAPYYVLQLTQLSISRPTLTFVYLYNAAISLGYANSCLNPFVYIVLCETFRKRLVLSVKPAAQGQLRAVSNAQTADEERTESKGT
Chain of Mu-type opioid receptor (Homo sapiens) (P35372 whole entry): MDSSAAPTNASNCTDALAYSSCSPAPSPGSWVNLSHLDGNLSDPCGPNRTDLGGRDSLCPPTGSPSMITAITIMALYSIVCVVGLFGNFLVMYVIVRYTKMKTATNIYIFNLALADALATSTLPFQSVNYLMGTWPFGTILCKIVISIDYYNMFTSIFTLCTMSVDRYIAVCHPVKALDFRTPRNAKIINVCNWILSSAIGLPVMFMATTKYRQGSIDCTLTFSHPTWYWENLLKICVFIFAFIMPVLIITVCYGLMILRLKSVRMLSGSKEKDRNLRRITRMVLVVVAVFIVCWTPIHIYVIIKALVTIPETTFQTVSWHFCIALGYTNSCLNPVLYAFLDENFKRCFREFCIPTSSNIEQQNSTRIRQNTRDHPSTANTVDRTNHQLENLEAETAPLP
Chain of D(1A) dopamine receptor (Homo sapiens) (P21728 whole entry): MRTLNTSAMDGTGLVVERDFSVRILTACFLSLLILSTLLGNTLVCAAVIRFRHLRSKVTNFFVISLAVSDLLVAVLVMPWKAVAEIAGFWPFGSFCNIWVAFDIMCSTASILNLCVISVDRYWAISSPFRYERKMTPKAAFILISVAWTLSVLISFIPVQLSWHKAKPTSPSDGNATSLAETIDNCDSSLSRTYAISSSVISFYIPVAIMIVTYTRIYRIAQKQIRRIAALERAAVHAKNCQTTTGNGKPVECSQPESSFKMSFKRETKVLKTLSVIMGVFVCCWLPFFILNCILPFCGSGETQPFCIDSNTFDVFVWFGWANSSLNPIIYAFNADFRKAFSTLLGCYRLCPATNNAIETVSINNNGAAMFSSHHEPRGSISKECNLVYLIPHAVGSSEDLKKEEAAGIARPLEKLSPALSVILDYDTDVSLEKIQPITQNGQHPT
Chain of Sodium-dependent noradrenaline transporter (Homo sapiens) (P23975 whole entry): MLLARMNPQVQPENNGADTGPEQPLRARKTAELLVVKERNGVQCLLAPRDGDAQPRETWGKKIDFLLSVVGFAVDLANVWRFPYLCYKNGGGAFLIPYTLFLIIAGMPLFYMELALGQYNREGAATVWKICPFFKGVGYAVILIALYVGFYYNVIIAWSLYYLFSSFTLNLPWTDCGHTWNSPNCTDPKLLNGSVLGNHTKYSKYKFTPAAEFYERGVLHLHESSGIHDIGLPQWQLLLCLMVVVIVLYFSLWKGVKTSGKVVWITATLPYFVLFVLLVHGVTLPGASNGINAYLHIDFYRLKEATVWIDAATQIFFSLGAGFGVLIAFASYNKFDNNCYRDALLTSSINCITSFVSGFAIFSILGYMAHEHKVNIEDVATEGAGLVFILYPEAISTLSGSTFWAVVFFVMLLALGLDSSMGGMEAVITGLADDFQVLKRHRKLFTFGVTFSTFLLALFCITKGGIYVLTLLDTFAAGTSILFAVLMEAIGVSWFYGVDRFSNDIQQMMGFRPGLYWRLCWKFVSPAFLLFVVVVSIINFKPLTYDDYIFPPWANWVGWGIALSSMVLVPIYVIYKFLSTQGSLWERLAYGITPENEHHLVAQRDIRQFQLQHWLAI

A word on the IC50: it is the point on the concentration scale where inhibition reaches its midpoint. A high value points to a need for much substance. Consider `COc1cc(NC(=O)Nc2ccc(Oc3ccccc3)cc2)ccc1C(=O)NCCCN1CCCCC1`, for which the results for the IC50 in test [1], in test [2] and in test [3] were 50 nM, 10000 nM and more than 100000 nM, respectively.

`CCN1CCCC1CNC(=O)c1ccc(NC(=O)Nc2ccc(Oc3ccccc3)cc2)cc1` (centres undefined): the IC50 was 250 nM in test [1], 6310 nM in test [2] and 1300 nM in [4]. Regarding `COc1cc(NC(=O)Nc2ccc(-c3ccccc3)cc2)ccc1C(=O)NCCCN(C)C`, the IC50 was determined as 9100 nM in test [5] and 1480 nM in test [1]. For the compound `CCN(CC)CCNC(=O)c1ccc(NC(=O)Nc2ccc(C#N)cc2)cc1OC`, the concentration for half-maximal inhibition (IC50) in test [5] turned out to be 3200 nM.

For the compound `CCN(CC)CCNC(=O)c1ccc(NC(=O)Nc2cccc(OC(F)(F)F)c2)cc1OC`, the IC50 in [5] stood at 2500 nM. Turning to `COc1cc(NC(=O)Nc2ccccc2Oc2ccccc2)ccc1C(=O)NCCCN1CCCCC1`, the IC50 in test [1] is more than 10000 nM. As to `CCN(CC)CCNC(=O)c1ccc(NC(=O)Nc2ccc(Oc3ccccc3)cc2)cc1OC`, the IC50 was found to be 720 nM in [5], 140 nM in test [1] and 880 nM in test [4]. Take `CCN(CC)CCNC(=O)c1ccc(NC(=O)Nc2ccc(C(F)(F)F)cc2)cc1`: the IC50 amounted to 5.3 nM in test [1] and 170 nM in [4].

Regarding `CCN(CC)CCNC(=O)c1ccc(NC(=O)Nc2ccc(F)c(Cl)c2)cc1OC`, the IC50 in test [5] is 3900 nM. On the same count and under the same terms, the same measure for `CCN(CC)CCNC(=O)c1cc(Cl)c(NC(=O)Nc2ccc(Oc3ccccc3)cc2)cc1OC`: more than 100000 nM; for `CCN(CC)CCNC(=O)c1ccc(NC(=O)Nc2ccc(SC(F)(F)F)cc2)cc1OC`: 200 nM; for `CCN(CC)CCNC(=O)c1ccc(NC(=O)Nc2ccc(F)cc2)cc1OC`: 15800 nM.

For the compound `COc1cc(NC(=O)c2ccc(-c3ccccc3)cc2)ccc1C(=O)NCCCN(C)C`, the figures for the IC50 in test [1], in [2] and in test [4] were 640 nM, more than 100000 nM and 5290 nM, respectively. The compound `CCN(CC)CCNC(=O)c1ccc(NC(=O)Nc2ccccc2)cc1OC` gave an IC50 in test [5] of more than 100000 nM. The term inhibition denotes the relative decrease from the control value, in per cent. On to `COc1cc(NC(=O)Nc2cccc(Oc3ccccc3)c2)ccc1C(=O)NCCCN1CCOCC1`, for which the IC50 is 1800 nM in test [6]; 1500 nM in test [7]; 70 nM in [1]; more than 100000 nM in test [2]; 670 nM in test [13]; 110 nM in test [4]. Besides, the results for the IC50 in test [3] and in [14] were more than 100000 nM and 1300 nM, respectively. The inhibition in test [8] stood at 57%; in test [9], 48%; in test [10] it was 48%; in test [11] it was 64%; in [12], 68%. As to `COc1cc(NC(=O)c2ccc(-c3ccccc3)cc2)ccc1C(=O)NCCN(C)C`, the IC50 in [1] is 2410 nM; in test [2], more than 100000 nM; in test [4] it was 12000 nM. On to `CCN(CC)CCNC(=O)c1ccc(NC(=O)Nc2cccc(SC)c2)cc1OC`, for which the IC50 in test [5] came out at 4700 nM. Same read-out and setting: then `CCN(CC)CCNC(=O)c1ccc(NC(=O)Nc2ccc(C(=O)C(F)(F)F)cc2)cc1OC`, with 5900 nM; and `CCN(CC)CCNC(=O)c1ccc(NC(=O)Nc2ccc(C(C)=O)cc2)cc1OC`, with 13000 nM. `CCN(CC)CCN(C)C(=O)c1ccc(NC(=O)Nc2ccc(Oc3ccccc3)cc2)cc1OC` came in with an IC50 in [5] of more than 100000 nM. In test [1], `CCN(CC)CCNC(=O)c1ccc(NC(=O)c2ccc(-c3ccccc3)cc2)cc1OC` yielded an IC50 of 370 nM. As to `CCN(CC)CCNC(=O)c1ccc(NC(=O)Nc2cc(OC)cc(OC)c2)cc1OC`, in test [5], the IC50 is 18000 nM. The compound `COc1cc(NC(=O)c2ccc(Oc3ccccc3)cc2)ccc1C(=O)NCCCN(C)C` yielded an IC50 in test [1] of 1920 nM. As to `CCN(CC)CCNC(=O)c1ccc(NC(=O)Nc2cc(Cl)cc(Cl)c2)cc1OC`, the IC50 in test [5] came out at 4800 nM.

In turn, `CCN(CC)CCNC(=O)c1ccc(NC(=O)Nc2ccc(OC(F)(F)F)cc2Br)cc1OC` gave an IC50 in test [5] of 8800 nM. On to `CCN(CC)CCNC(=O)c1ccc(NC(=O)Nc2ccc(OC(F)(F)F)cc2)cc1`, for which the IC50 in test [1] was 60 nM; in [2], more than 100000 nM; in test [4] it was 250 nM; in test [3], more than 100000 nM. For `COc1cc(NC(=O)c2ccc(-c3ccccc3)cc2)ccc1C(=O)NCCN1CCN(Cc2ccccc2)CC1`, the IC50 in test [1] stood at 640 nM. Compound `CCN(CC)CCNC(=O)c1ccc(N(C)C(=O)N(C)c2ccc(Oc3ccccc3)cc2)cc1OC` displayed an IC50 in [5] of more than 100000 nM. Compound `COc1cc(NC(=O)c2ccc(-c3ccccc3)cc2)ccc1C(=O)NC1CCN(Cc2ccccc2)CC1` returned an IC50 in test [1] of 130 nM.

Regarding `CCN(CC)CCNC(=O)c1ccc(N(C)C(=O)Nc2ccc(Oc3ccccc3)cc2)cc1OC`, in test [5], the IC50 is 540 nM. As for `COc1cc(NC(=O)Nc2ccc(Nc3ccccc3)cc2)ccc1C(=O)NCCCN1CCCCC1`, the results for the IC50 in test [1] and in test [4] were 850 nM and 1440 nM, respectively. `CCN(CC)CCNC(=O)c1ccc(NC(=O)Nc2ccc(Cl)c(Cl)c2)cc1OC` returned an IC50 in test [5] of 710 nM. In test [5], `CCN(CC)CCNC(=O)c1ccc(NC(=O)Nc2cccc(C(F)(F)F)c2)cc1OC` returned an IC50 of 7900 nM. On to `COc1cc(NC(=O)Nc2cccc(Nc3ccccc3)c2)ccc1C(=O)NCCCN1CCCCC1`, for which the IC50 in test [1] worked out at 8.1 nM; in [2], 10000 nM; in test [4], 25 nM. On to `CCN(CC)CCNC(=O)c1ccc(NC(=O)Nc2ccc(C(F)(F)F)cc2)cc1OC`, for which the IC50 is 50 nM in test [5], 20 nM in test [1], more than 100000 nM in test [2] and 170 nM in test [4]. For `CN(C)CCNC(=O)c1ccc(NC(=O)c2ccc(-c3ccccc3)cc2)cc1`, in test [1], the IC50 is more than 100000 nM.

In the case of `CCN(CC)CCNC(=O)c1ccc(NC(=O)Nc2ccc(Oc3ccccc3)cc2)cc1`, the IC50 in test [5] was 3500 nM. Take `COc1cc(NC(=O)Nc2cccc(Oc3ccccc3)c2)ccc1C(=O)NCCCN1CCCCC1`: the IC50 in test [1] was 20 nM; in test [2], more than 100000 nM; in [4], 30 nM.

Turning to `CCN(CC)CCNC(=O)c1ccc(NC(=O)Nc2ccc(SC)cc2)cc1OC`, in [5], the IC50 was 960 nM. The compound `CCN(CC)CCNC(=O)c1ccc(-c2noc(-c3ccc(Oc4ccccc4)cc3)n2)cc1` returned an IC50 in test [1] of 2450 nM. For the compound `CCOc1cc(NC(=O)Nc2ccc(Oc3ccccc3)cc2)ccc1C(=O)NCCN(CC)CC`, the IC50 in test [1] was 240 nM; in test [4] it was 1950 nM. For `CCN(CC)CCNC(=O)c1ccc(N2CCN(c3ccc(Oc4ccccc4)cc3)C2=O)cc1OC`, the IC50 in [5] was more than 100000 nM. For the compound `CCN1CCCC1CNC(=O)c1ccc(NC(=O)Nc2ccc(Oc3ccccc3)cc2)cc1OC` (centres undefined), the IC50 in test [1] turned out to be 530 nM; in test [4], 3450 nM. For the compound `CCN(CC)CCNC(=O)c1ccc(NC(=O)N(C)c2ccc(Oc3ccccc3)cc2)cc1OC`, the IC50 in [5] worked out at 5800 nM.

In test [5], `CCN(CC)CCN(C)C(=O)c1ccc(NC(=O)Nc2ccc(Oc3ccccc3)cc2)cc1` displayed an IC50 of 11000 nM. In test [5], `CCN(CC)CCNC(=O)c1ccc(NC(=O)Nc2ccc(Br)cc2)cc1OC` had an IC50 of 250 nM. For `O=C(Nc1ccc(Oc2ccccc2)cc1)Nc1ccc(C(=O)NCCN2CCN(Cc3ccccc3)CC2)cc1`, the IC50 in [1] amounted to 140 nM; in [2] it was 2880 nM; in test [4], 5820 nM. `CCN(CC)CCNC(=O)c1ccc(NC(=O)c2ccc(Oc3ccccc3)cc2)cc1OC`: the figures for the IC50 in [1] and in [4] were 1970 nM and 6810 nM, respectively.

In test [1], `CCN1CCCC1CNC(=O)c1ccc(-c2noc(-c3ccc(Oc4ccccc4)cc3)n2)cc1` (centres undefined) showed an IC50 of 1900 nM.
